Test results as given in ChEMBL document CHEMBL1132569.

What was measured:
[1] = target: T1, Muscarinic acetylcholine receptor M5 (Homo sapiens) (UniProt P08912); experiment: Cooperativity with acetylcholine at Muscarinic acetylcholine receptor M5
T1 sequence (whole entry): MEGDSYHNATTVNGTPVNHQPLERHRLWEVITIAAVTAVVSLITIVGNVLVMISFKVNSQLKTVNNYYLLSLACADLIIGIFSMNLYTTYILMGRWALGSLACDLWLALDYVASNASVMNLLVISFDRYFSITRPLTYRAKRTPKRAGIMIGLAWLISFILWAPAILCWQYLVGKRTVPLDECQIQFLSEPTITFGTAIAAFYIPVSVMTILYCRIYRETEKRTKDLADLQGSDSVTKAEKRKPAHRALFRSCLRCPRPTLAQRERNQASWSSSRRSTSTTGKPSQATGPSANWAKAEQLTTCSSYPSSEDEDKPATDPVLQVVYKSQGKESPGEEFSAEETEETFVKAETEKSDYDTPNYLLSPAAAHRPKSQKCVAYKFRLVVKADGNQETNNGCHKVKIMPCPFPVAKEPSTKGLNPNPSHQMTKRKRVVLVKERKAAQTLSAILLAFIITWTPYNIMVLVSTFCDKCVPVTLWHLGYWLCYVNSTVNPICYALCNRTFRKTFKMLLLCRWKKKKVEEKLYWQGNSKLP
How it was run: (§1)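 Equilibrium ³H-NMS binding in CHO membranes expressing human m1–m5 receptors was measured with and without ACh, alone and with three agent concentrations. Data were converted to affinity ratios, meaning apparent primary-ligand affinity with agent divided by affinity without it.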

[2] = target: T2, Muscarinic acetylcholine receptor M2 (Homo sapiens) (UniProt P08172); experiment: Binding affinity at the unliganded human muscarinic acetylcholine receptor M2 was estimated as log affinity (log1/M)
T2 sequence (whole entry): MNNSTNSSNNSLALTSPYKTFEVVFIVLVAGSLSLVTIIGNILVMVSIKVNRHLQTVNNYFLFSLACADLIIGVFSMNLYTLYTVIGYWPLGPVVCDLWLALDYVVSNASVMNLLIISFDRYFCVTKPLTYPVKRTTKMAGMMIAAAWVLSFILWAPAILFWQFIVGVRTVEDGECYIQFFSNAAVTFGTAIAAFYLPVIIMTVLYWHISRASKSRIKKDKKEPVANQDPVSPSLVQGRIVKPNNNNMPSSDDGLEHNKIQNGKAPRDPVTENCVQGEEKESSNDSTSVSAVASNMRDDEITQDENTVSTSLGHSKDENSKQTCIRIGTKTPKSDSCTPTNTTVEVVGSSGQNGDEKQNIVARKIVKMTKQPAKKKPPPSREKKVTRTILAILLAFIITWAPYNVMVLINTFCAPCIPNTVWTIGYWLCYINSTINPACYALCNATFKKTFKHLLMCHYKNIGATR
How it was run: (§2)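 Equilibrium runs were ≥2 h with 2 × 10⁻⁴ M GTP and 0.1–0.7 nM ³H-NMS. Nonspecific binding was defined with 10⁻⁶ M QNB, and bound ligand was filtered and counted. Log affinities came from semiquantitative plus off-rate, quantitative equilibrium, or nonequilibrium assays, fitted by nonlinear least squares to the allosteric ternary complex model.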

[3] = target: T3, Muscarinic acetylcholine receptor M4 (Homo sapiens) (UniProt P08173); experiment: Binding affinity at the unliganded human muscarinic acetylcholine receptor M4 was estimated as log affinity (log1/M); how it was run: as §2
T3 sequence (whole entry): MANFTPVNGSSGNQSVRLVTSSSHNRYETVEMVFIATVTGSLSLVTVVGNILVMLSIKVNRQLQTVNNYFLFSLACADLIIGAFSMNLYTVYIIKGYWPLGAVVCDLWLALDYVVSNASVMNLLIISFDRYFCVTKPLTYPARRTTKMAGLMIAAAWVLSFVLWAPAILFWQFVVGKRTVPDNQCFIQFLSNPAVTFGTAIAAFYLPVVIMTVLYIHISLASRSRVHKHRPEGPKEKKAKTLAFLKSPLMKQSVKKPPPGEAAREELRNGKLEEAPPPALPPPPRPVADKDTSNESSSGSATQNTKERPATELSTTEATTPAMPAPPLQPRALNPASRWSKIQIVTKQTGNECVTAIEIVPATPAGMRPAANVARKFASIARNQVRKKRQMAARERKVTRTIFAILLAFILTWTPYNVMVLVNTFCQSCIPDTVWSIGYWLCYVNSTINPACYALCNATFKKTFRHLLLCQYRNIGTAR

[4] = target: T4, Muscarinic acetylcholine receptor M1 (Homo sapiens) (UniProt P11229); experiment: Cooperativity with acetylcholine at human muscarinic acetylcholine receptor M1; how it was run: as §1
T4 sequence (whole entry): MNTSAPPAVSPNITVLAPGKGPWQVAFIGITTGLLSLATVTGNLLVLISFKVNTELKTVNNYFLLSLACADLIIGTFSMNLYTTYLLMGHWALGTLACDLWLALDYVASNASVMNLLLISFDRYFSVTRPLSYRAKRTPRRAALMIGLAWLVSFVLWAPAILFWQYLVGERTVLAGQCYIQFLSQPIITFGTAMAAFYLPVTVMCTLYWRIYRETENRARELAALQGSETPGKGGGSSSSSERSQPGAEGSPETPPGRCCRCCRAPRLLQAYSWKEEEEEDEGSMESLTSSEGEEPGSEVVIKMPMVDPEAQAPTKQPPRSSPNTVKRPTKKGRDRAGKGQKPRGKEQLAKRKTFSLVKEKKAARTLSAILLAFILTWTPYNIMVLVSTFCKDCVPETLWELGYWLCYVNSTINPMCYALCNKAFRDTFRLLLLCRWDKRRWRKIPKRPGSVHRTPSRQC

[5] = target: T1, Muscarinic acetylcholine receptor M5 (Homo sapiens); experiment: Binding affinity at the unliganded Muscarinic acetylcholine receptor M5 was estimated as log affinity (log1/M); how it was run: as §2
[6] = target: T3, Muscarinic acetylcholine receptor M4 (Homo sapiens); experiment: Cooperativity with NMS at human muscarinic acetylcholine receptor M4; how it was run: as §1
[7] = target: T4, Muscarinic acetylcholine receptor M1 (Homo sapiens); experiment: Binding affinity at the unliganded human muscarinic acetylcholine receptor M1 was estimated as log affinity (log1/M); how it was run: as §2
[8] = target: Muscarinic acetylcholine receptor M3 (Homo sapiens) (UniProt P20309); experiment: Binding affinity at the unliganded human muscarinic acetylcholine receptor M3 was estimated as log affinity (log1/M); how it was run: as §2
Muscarinic acetylcholine receptor M3 (Homo sapiens), sequence (P20309 whole entry, looked up): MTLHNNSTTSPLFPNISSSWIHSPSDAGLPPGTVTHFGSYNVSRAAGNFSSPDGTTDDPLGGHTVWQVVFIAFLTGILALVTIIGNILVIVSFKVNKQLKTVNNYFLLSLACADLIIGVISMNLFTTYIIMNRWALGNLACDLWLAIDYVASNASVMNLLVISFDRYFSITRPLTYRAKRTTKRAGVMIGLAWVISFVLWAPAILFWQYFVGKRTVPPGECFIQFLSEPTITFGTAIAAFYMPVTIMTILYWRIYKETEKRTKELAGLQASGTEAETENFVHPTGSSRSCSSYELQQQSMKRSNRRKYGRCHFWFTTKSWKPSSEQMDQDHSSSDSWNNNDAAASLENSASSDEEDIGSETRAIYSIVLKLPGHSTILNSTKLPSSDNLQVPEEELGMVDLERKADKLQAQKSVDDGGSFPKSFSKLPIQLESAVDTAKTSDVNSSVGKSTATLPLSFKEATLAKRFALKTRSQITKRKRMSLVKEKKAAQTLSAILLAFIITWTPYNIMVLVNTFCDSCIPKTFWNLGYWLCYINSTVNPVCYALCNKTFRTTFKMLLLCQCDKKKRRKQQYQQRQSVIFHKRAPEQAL

[9] = target: Muscarinic acetylcholine receptor M3 (Homo sapiens) (UniProt P20309); experiment: Cooperativity with NMS at human muscarinic acetylcholine receptor M3; how it was run: as §1
[10] = target: T1, Muscarinic acetylcholine receptor M5 (Homo sapiens); experiment: Binding affinity at the NMS liganded human muscarinic acetylcholine receptor M5 was estimated as log affinity (log1/M); how it was run: as §2
[11] = target: Muscarinic acetylcholine receptor M3 (Homo sapiens) (UniProt P20309); experiment: Binding affinity at the NMS liganded human muscarinic acetylcholine receptor M3 was estimated as log affinity (log1/M); how it was run: as §2
[12] = target: T3, Muscarinic acetylcholine receptor M4 (Homo sapiens); experiment: Cooperativity with acetylcholine at human muscarinic acetylcholine receptor M4; how it was run: as §1
[13] = target: T3, Muscarinic acetylcholine receptor M4 (Homo sapiens); experiment: Binding affinity at the NMS liganded human muscarinic acetylcholine receptor M4 was estimated as log affinity (log1/M); how it was run: as §2
[14] = target: T4, Muscarinic acetylcholine receptor M1 (Homo sapiens); experiment: Binding affinity at the NMS liganded human muscarinic acetylcholine receptor M1 was estimated as log affinity (log1/M); how it was run: as §2
[15] = target: T1, Muscarinic acetylcholine receptor M5 (Homo sapiens); experiment: Cooperativity with NMS at Muscarinic acetylcholine receptor M5; how it was run: as §1
[16] = target: T2, Muscarinic acetylcholine receptor M2 (Homo sapiens); experiment: Cooperativity with acetylcholine at human muscarinic acetylcholine receptor M2; how it was run: as §1
[17] = target: T2, Muscarinic acetylcholine receptor M2 (Homo sapiens); experiment: Cooperativity with NMS at human muscarinic acetylcholine receptor M2; how it was run: as §1
[18] = target: T2, Muscarinic acetylcholine receptor M2 (Homo sapiens); experiment: Binding affinity at the NMS liganded human muscarinic acetylcholine receptor M2 was estimated as log affinity (log1/M); how it was run: as §2
[19] = target: T4, Muscarinic acetylcholine receptor M1 (Homo sapiens); experiment: Cooperativity with NMS at human muscarinic acetylcholine receptor M1; how it was run: as §1
[20] = target: Muscarinic acetylcholine receptor M3 (Homo sapiens) (UniProt P20309); experiment: Cooperativity with acetylcholine at human muscarinic acetylcholine receptor M3; how it was run: as §1

Row | Structure (SMILES) | Cooperativity [1] | Affinity [2] | Affinity [3] | Cooperativity [4] | Affinity [5] | Cooperativity [6] | Affinity [7] | Affinity [8] | Cooperativity [9] | Affinity [10] | Affinity [11] | Cooperativity [12] | Affinity [13] | Affinity [14] | Cooperativity [15] | Cooperativity [16] | Cooperativity [17] | Affinity [18] | Cooperativity [19] | Cooperativity [20]
1 | COc1cc2c(cc1OC)[C@@]13CC[N+]4([O-])CC5=CCO[C@H]6CC(=O)N2[C@H]1[C@H]6[C@H]5C[C@@H]34 (stereo not given in full) | 0.8 | 2.7 | 3.7 | 1.19 | 2.5 | 1.19 | 3.4 | 2.8 | 1.19 | 2.7 | 2.8 | 2 | 3.7 | 3.6 | 2 | 0.8 | > 2 | 3.3 | 2 | > 2
2 | COc1cc2c(cc1OC)[C@@]13CCN4CC5=CCO[C@H]6CC(=O)N2[C@H]1[C@H]6[C@H]5C[C@H]43 | < 0.2 | 4.5 | 4.8 | 2 | 4.3 | 0.8 | 4.6 | 3.5 | 0.8 | 3.3 | 2.9 | 0.8 | 4.5 | 4.5 | < 0.2 | 0.8 | 2 | 4.7 | 1.19 | 0.8
3 | COc1cc2c(cc1OC)[C@@]13CC[N+]4(Cc5ccccc5)CC5=CCO[C@H]6CC(=O)N2[C@H]1[C@H]6[C@H]5C[C@@H]34 (stereo not given in full) | 0.8 | 4.6 | 4.5 | 0.8 | 3.7 | 1.19 | < 4.6 | > 4 | 0.8 | 3.7 | 3.8 | 0.8 | 4.5 | 4.4 | 1.19 | 0.8 | > 2 | 4.8 | 0.8 | 2
